In assay [1] the test system is P388. Kind of assay: […] antitumor activity of compound against P388 leukemia cells at a dose of 3.13 mg/kg. In kind it is functional, Mus musculus. The procedure, abridged: (§1)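 In vivo study: BDF1 mice received 10^6 P388 leukemia cells ip as diluted ascites fluid. Test compounds were suspended in 0.4% CMC and given ip on days 1 and 5 after implantation, with seven mice per group. The endpoint is T/C% = median survival time of the treated group / median survival time of controls × 100.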

Assay [2] deals with P388. In words: […] antitumor activity of compound against P388 leukemia cells at a dose of 6.25 mg/kg. In kind it is functional, Mus musculus. The procedure, abridged: as §1
Assay [3] has as its system P388. In words: Cytotoxic activity of compound against Murine P388 Leukemia. It counts as functional, cell-based, Mus musculus. The conditions noted are these: Mus musculus, P388; read-out: IC50. The procedure, abridged: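 Murine P388 cells were cultured in EMEM with 10% FBS, 2 mM glutamine, 50 units/mL penicillin and 50 μg/mL streptomycin. They were seeded at (1–2) × 10^4 cells/mL without preincubation and exposed to varying concentrations for 72 h at 37 °C, 5% CO2. MTT was then added for 4 h, formazan dissolved in DMSO and read at 570/690 nm.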

The subject of a further assay is HT-29. Kind of assay: Cytotoxic activity of compound against HT-29 colon human tumor cell line. In kind it is functional, cell-based. The procedure, abridged: (§2)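 Culture was in McCoy's 5A with 10% FBS. Cells were seeded at (1–2) × 10^4 cells/mL, preincubated for 24 h, then incubated with various concentrations for 72 h at 37 °C under 5% CO2. MTT was added for 4 h and the formazan dissolved in DMSO, with A570 read against 690 nm.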

Another assay has as its system SK-OV-3. In words: Cytotoxic activity of compound against SK-OV-3 ovary human tumor cell line. It counts as functional, cell-based. The conditions noted are these: SK-OV-3, Female gonad. The procedure, abridged: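 SK-OV-3 cells were maintained in McCoy's 5A with 15% FBS. After seeding at (1–2) × 10^4 cells/mL and 24 h preincubation, wells received graded concentrations for 72 h at 37 °C, 5% CO2. A 4 h MTT incubation followed, with DMSO solubilization and absorbance at 570/690 nm.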

A further assay concerns G-361. In words: Cytotoxic activity of compound against G-361 melanoma human tumor cell line. It counts as functional, cell-based. The gist of the method:
as §2

Assay [4] has as its system P388. Kind of assay: […] antitumor activity of compound against P388 leukemia cells at a dose of 50 mg/kg. In kind it is functional, Mus musculus. The gist of the method: as §1
The nature of assay [5]: Cytotoxic activity of compound against SCaBER bladder squamous human tumor cell line. In kind it is functional, cell-based. The gist of the method: (§3)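 Cells were kept in EMEM with 10% FBS, 2 mM glutamine, NEAA and 1 mM sodium pyruvate. They were seeded at (1–2) × 10^4 cells/mL and preincubated for 24 h. They were then exposed to graded concentrations for 72 h at 37 °C in 5% CO2. MTT was added for a further 4 h and the formazan dissolved in DMSO, with absorbance at 570/690 nm.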

Assay [6] in a line: Cytotoxic activity of compound against AZ-521 stomach human tumor cell line. It counts as functional. The gist of the method:
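AZ-521 cells were grown in EMEM with 10% FBS, 2 mM glutamine and NEAA. They were plated at (1–2) × 10^4 cells/mL and preincubated for 24 h, then treated with a range of concentrations for 72 h at 37 °C, 5% CO2. After a 4 h MTT step, the formazan was dissolved in DMSO and read at 570 nm (reference 690 nm).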

The test system of a further assay is A-427. Kind of assay: Cytotoxic activity of compound against A-427 lung human tumor cell line. In kind it is functional, cell-based. The procedure, abridged:
as §3

The next assay has as its target DNA topoisomerase II (Homo sapiens, UniProt P11388+Q02880). Kind of assay: Inhibitory activity in a DNA cleavage assay using HeLa DNA topoisomerase II yielding its effective concentration. In kind it is protein assay.
Assay [7] concerns P388. Kind of assay: In vitro antitumor activity of compound against P388 leukemia cells at a dose of […] mg/kg. In kind it is functional, Mus musculus. Further details: concentration or dose not given beside the values.
Assay [8] concerns P388. In words: […] antitumor activity f compound against P388 leukemia cells at a dose of […] mg/kg. It counts as functional, Mus musculus.

In brackets after ≈: the same amount, converted by molar mass.

In general, T/C refers to the result in the treated group divided by that in the control group, in per cent. For orientation: IC50 means the concentration needed to halve the response being measured. For the compound `COc1cccc2c1C(=O)c1c(O)c3c(c(O)c1C2=O)C[C@@](O)(C(=O)CO)C[C@@H]3O[C@H]1C[C@H](N)[C@H](O)[C@H](C)O1` [DOXORUBICIN], the results for the T/C in the assay with P388 [1] and in the assay with P388 [2] were 235% and 293%, respectively. For the same compound, the IC50 with P388 [3] was determined as 0.004 µg/mL (≈ 0.00736 µM).

As to CISPLATIN, the values for the T/C in the assay with P388 [1] (Mus musculus) and in the assay on P388 [2] (Mus musculus) were 239% and 290%, respectively.

As to `Cl.NC1CCN(c2nc3c(cc2F)c(=O)c(C(=O)O)cn3-c2nccs2)C1` (centres undefined), the IC50 with HT-29 was 1.2 µg/mL; with SK-OV-3 it was 0.93 µg/mL; with G-361, 0.39 µg/mL; in assay [5] it was 0.34 µg/mL; in assay [6], 0.35 µg/mL; with A-427 it was 0.22 µg/mL. Moreover, the IC50 against DNA topoisomerase II was over 200 µg/mL; in the assay on P388 [3] it was 0.021 µg/mL. Besides, the T/C in the assay with P388 [4] was over 375%; in the assay with P388 [1] it was 150%; in the assay with P388 [7], 213%.

Take `Cl.O=C(O)c1cn(-c2nccs2)c2nc(N3CCC(O)C3)c(F)cc2c1=O` (centres undefined): the results for the T/C in the assay on P388 [4], in the assay with P388 [1] and with P388 [8] were 225%, 138% and 175%, respectively. Besides, the IC50 with P388 [3] was 0.036 µg/mL.

Turning to `CO[C@H]1CN(c2nc3c(cc2F)c(=O)c(C(=O)O)cn3-c2nccs2)C[C@@H]1N.Cl` (stereo in doubt; 43j), the IC50 in the assay with HT-29 stood at 2.1 µg/mL; with SK-OV-3 it was 1.1 µg/mL; in the assay on G-361 it was 0.4 µg/mL; in assay [5], 0.78 µg/mL; in assay [6], 0.58 µg/mL; in the assay on A-427, 0.42 µg/mL. Further, in the assay on P388 [3], the IC50 stood at 0.038 µg/mL. The T/C is on record as over 375% in the assay on P388 [4], 138% in the assay on P388 [1] and 238% in the assay with P388 [7].

As to `COc1cc([C@@H]2c3cc4c(cc3[C@@H](O[C@@H]3O[C@@H]5CO[C@@H](C)O[C@H]5[C@H](O)[C@H]3O)[C@H]3COC(=O)[C@H]23)OCO4)cc(OC)c1O` [ETOPOSIDE], the IC50 in the assay with SK-OV-3 was 0.95 µg/mL (≈ 1.61 µM); in the assay with G-361 it was 0.28 µg/mL (≈ 0.476 µM); in assay [5], 0.31 µg/mL (≈ 0.527 µM); in assay [6] it was 0.08 µg/mL (≈ 0.136 µM); with A-427, 0.095 µg/mL (≈ 0.161 µM); in the assay with P388 [3], 0.0085 µg/mL (≈ 0.0144 µM). Moreover, the T/C with P388 [4] is recorded as over 375%; with P388 [1], 175%; with P388 [7], 250%.

Values taken from ChEMBL document CHEMBL1136012, “Synthesis and structure-activity relationships of novel 7-substituted 1,4-dihydro-4-oxo-1-(2-thiazolyl)-1,8-naphthyridine-3-carboxylic acids as antitumor agents. Part 1” (J Med Chem, 2002).
